This passage reports GI50 results from ChEMBL document CHEMBL4425092, “ent-Labdane Diterpenoids from the Aerial Parts of Eupatorium obtusissmum” (2016).

Holding throughout (type): functional
One assay has as its system A549. Briefly: Antiproliferative activity against human A549 cells after 48 hrs by sulforhodamine B assay. The note with it: A549, 48 h. An outline of the steps: (§1)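 Cells seeded at 2500 per well and treated from day 1 after plating for 48 h, in triplicate, at dilutions over 0.001–100 μM. Stocks were made in DMSO at 400× the top final concentration, and vehicle controls received 0.25% v/v DMSO. Cells were fixed with ice-cold TCA for 60 min at 4 °C, then stained with SRB. OD was read at 530 nm, corrected for medium-only background, and GI50 was calculated by NCI formulas.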
In general terms: Sulforhodamine B stains cellular protein and so reports cell mass.

For another assay, the system named is T47D. Kind of assay: Antiproliferative activity against human T47D cells after 48 hrs by sulforhodamine B assay. An outline of the steps:
(§2)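 Plating was at 5000 cells per well, with 48 h drug exposure starting on day 1, in triplicate, at dilutions spanning 0.001–100 μM. DMSO stocks were 400× the top final concentration, and vehicle controls received 0.25% v/v DMSO. Cells were fixed with cold TCA for 60 min at 4 °C, and growth was measured by SRB. Absorbance at 530 nm was corrected for medium-only blank wells, and GI50 was derived by NCI formulas.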

The next assay relates to SW1573. Briefly: Antiproliferative activity against human SW1573 cells after 48 hrs by sulforhodamine B assay. The note with it: SW1573, 48 h. An outline of the steps:
as §2

In another assay the test system is WiDr. Briefly: Antiproliferative activity against human WiDr cells after 48 hrs by sulforhodamine B assay. An outline of the steps: as §2
For another assay, the system named is HBL-100. Kind of assay: Antiproliferative activity against human HBL100 cells after 48 hrs by sulforhodamine B assay. The note with it: HBL-100, 48 h. An outline of the steps: as §1
The test system of the next assay is HeLa. Briefly: Antiproliferative activity against human HeLa cells after 48 hrs by sulforhodamine B assay. A digest of the protocol: as §1

In general, GI50 refers to the concentration at which growth is held to half of that of the control. Lower therefore signals more potent growth inhibition. For the compound `CC1=CC(=O)O[C@@H]1C[C@@H]1[C@@H](C)C(=O)C[C@@H]2C(C)(C)[C@@H](O)CC[C@@]12C`, the GI50 in the assay with A549, with T47D, in the assay with SW1573, with WiDr, with HBL-100 and in the assay on HeLa was more than 100 µM throughout.

On to `COc1cc([C@@H]2c3cc4c(cc3[C@@H](O[C@@H]3O[C@@H]5CO[C@@H](C)O[C@H]5[C@H](O)[C@H]3O)[C@H]3COC(=O)[C@H]23)OCO4)cc(OC)c1O` [ETOPOSIDE], for which the GI50 in the assay with A549 was determined as 0.7 µM; in the assay on T47D, 22 µM; in the assay on SW1573 it was 15 µM; with WiDr, 23 µM; with HBL-100, 2.3 µM; with HeLa, 3 µM.

Consider `C=C1CC[C@@H]2C(C)(C)[C@@H](O)CC[C@@]2(C)[C@@H]1C[C@H]1OC(=O)C=C1C`, for which the GI50 in the assay with A549 is 44 µM; in the assay on T47D, more than 100 µM; with SW1573, more than 100 µM; in the assay on WiDr, more than 100 µM; with HBL-100, more than 100 µM; with HeLa it was 62 µM.

On to `CC1=CC(=O)O[C@H]1C[C@@H]1[C@@H](C)C(=O)C[C@@H]2C(C)(C)[C@@H](O)CC[C@@]12C`, for which the GI50 with A549, with T47D, in the assay with SW1573, in the assay with WiDr, in the assay with HBL-100 and with HeLa was more than 100 µM in each case.

In the case of `C=C1[C@@H](OC(C)=O)C[C@@H]2C(C)(C)[C@@H](O)CC[C@@]2(C)[C@@H]1C[C@H]1OC(=O)C=C1C`, the GI50 is 23 µM with A549; 24 µM in the assay on T47D; 57 µM with SW1573; 32 µM in the assay with WiDr; 35 µM in the assay on HBL-100; 19 µM with HeLa.

For the compound `CC1=CC(=O)O[C@@H]1C[C@@H]1[C@@H](C)C(=O)C[C@@H]2C(C)(C)[C@H](O)CC[C@@]12C`, the GI50 in the assay on A549, in the assay on T47D, in the assay with SW1573, in the assay on WiDr, with HBL-100 and in the assay with HeLa was more than 100 µM throughout.

For `C=C1CC[C@@H]2C(C)(C)[C@H](O)CC[C@@]2(C)[C@@H]1C[C@H]1OC(=O)C=C1C`, the GI50 was 59 µM in the assay on A549; more than 100 µM in the assay on T47D; more than 100 µM with SW1573; more than 100 µM with WiDr; more than 100 µM with HBL-100; 62 µM in the assay with HeLa.
